Test results as given in ChEMBL document CHEMBL4725360, “Optimization of Acetazolamide-Based Scaffold as Potent Inhibitors of Vancomycin-Resistant Enterococcus” (J Med Chem, 2020).
Values after ≈ are worked out from the molar mass of the structure shown. Active and inactive are the calls of the source. No cut-off for these calls is given here.

How the values were obtained:
Enterococcus faecium [1] = assay: Antibacterial activity against Enterococcus faecium ATCC 700221 by CLSI protocol based assay; type: functional
Outline: (§1)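 Broth microdilution per CLSI. Strains grown aerobically overnight on trypticase soy agar at 37 °C. Inoculum set to 0.5 McFarland, diluted in trypticase soy broth to about 5 × 10⁵ CFU/mL. Agents serially diluted, plates incubated aerobically at 37 °C for 18–20 h. MIC is the lowest concentration with no visible growth. Compound stocks 10 mg/mL in DMSO.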

Enterococcus faecium [2] = assay: Antibacterial activity against Enterococcus faecium HM968 incubated for 18 to 20 hrs under aerobic condition by CLSI protocol based broth microdilution assay; type: functional; conditions: time hrs 18-20; outline: as §1
Enterococcus faecium [3] = assay: Antibacterial activity against Enterococcus faecium NR-28978 incubated for 18 to 20 hrs under aerobic condition by CLSI protocol based broth microdilution assay; type: functional; conditions: time hrs 18-20; outline: as §1
Enterococcus faecium [4] = assay: Antibacterial activity against Enterococcus faecium NR-31903 incubated for 18 to 20 hrs under aerobic condition by CLSI protocol based broth microdilution assay; type: functional; conditions: time hrs 18-20; outline: as §1
Enterococcus faecium [5] = assay: Antibacterial activity against Enterococcus faecium NR-32065 incubated for 18 to 20 hrs under aerobic condition by CLSI protocol based broth microdilution assay; type: functional; conditions: time hrs 18-20; outline: as §1
Enterococcus faecium [6] = assay: Antibacterial activity against Enterococcus faecium NR-31914 incubated for 18 to 20 hrs under aerobic condition by CLSI protocol based broth microdilution assay; type: functional; conditions: time hrs 18-20; outline: as §1
Enterococcus faecium [7] = assay: Antibacterial activity against Enterococcus faecium NR-31916 incubated for 18 to 20 hrs under aerobic condition by CLSI protocol based broth microdilution assay; type: functional; conditions: time hrs 18-20; outline: as §1
Enterococcus faecium [8] = assay: Antibacterial activity against Enterococcus faecium NR-32052 incubated for 18 to 20 hrs under aerobic condition by CLSI protocol based broth microdilution assay; type: functional; conditions: time hrs 18-20; outline: as §1
Enterococcus faecium [9] = assay: Antibacterial activity against Enterococcus faecium NR-31971 incubated for 18 to 20 hrs under aerobic condition by CLSI protocol based broth microdilution assay; type: functional; conditions: time hrs 18-20; outline: as §1
Enterococcus faecalis [10] = assay: Antibacterial activity against Enterococcus faecalis HM-335 incubated for 18 to 20 hrs under aerobic condition by CLSI protocol based broth microdilution assay; type: functional; conditions: time hrs 18-20; outline: as §1
Enterococcus faecium [11] = assay: Bacteriostatic activity against Enterococcus faecium ATCC 700221 assessed as reduction in bacterial burden at 5 times MIC preincubated for 24 hrs followed by replating on soya agar plates and measured after 16 hrs by time-kill assay; type: functional, organism-based
Outline: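 E. faecium ATCC 700221 overnight culture diluted in trypticase soy broth to 3.5 × 10⁶ CFU/mL. […] Samples taken at 2, 4, 6, 8, 12 and 24 h, diluted in PBS and plated on trypticase soy agar. Colonies counted after 16 h at 37 °C. Detection limit 100 CFU/mL. Two-way ANOVA with Dunnett's test.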

Enterococcus faecium [12] = assay: Antibacterial activity against Enterococcus faecium NR-31972 incubated for 18 to 20 hrs under aerobic condition by CLSI protocol based broth microdilution assay; type: functional; conditions: time hrs 18-20; outline: as §1
Enterococcus faecium [13] = assay: Antibacterial activity against Enterococcus faecium HM965 incubated for 18 to 20 hrs under aerobic condition by CLSI protocol based broth microdilution assay; type: functional; conditions: time hrs 18-20; outline: as §1
Enterococcus faecalis [14] = assay: Antibacterial activity against Enterococcus faecalis HM-334 incubated for 18 to 20 hrs under aerobic condition by CLSI protocol based broth microdilution assay; type: functional; conditions: time hrs 18-20; outline: as §1
Enterococcus faecalis [15] = assay: Antibacterial activity against Enterococcus faecalis NR-31975 incubated for 18 to 20 hrs under aerobic condition by CLSI protocol based broth microdilution assay; type: functional, organism-based; conditions: time hrs 18-20; outline: as §1
Enterococcus faecalis [16] = assay: Antibacterial activity against Enterococcus faecalis NR-31970 incubated for 18 to 20 hrs under aerobic condition by CLSI protocol based broth microdilution assay; type: functional, organism-based; conditions: time hrs 18-20; outline: as §1
Caco-2 = assay: Cytotoxicity against human Caco2 cells at 128 ug/ml incubated for 2 hrs by MTS assay; type: cell-based; conditions: caco-2, 2 h, dose 128 µg/ml
Outline: (§2)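 Caco-2 cells maintained in DMEM with 10% FBS, non-essential amino acids and penicillin-streptomycin at 37 °C, 5% CO₂. Compound exposure for 2 h in serum-free medium at several concentrations; DMSO-matched controls. Viability expressed relative to DMSO controls (mean ± SD), and CC₅₀ derived.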

[17] = Cytotoxicity against human Caco2 cells incubated for 2 hrs by MTS assay; type: cell-based; conditions: Caco-2 cells; outline: as §2
Enterococcus faecium [18] = assay: Inhibition of carbonic anhydrase in Enterococcus faecium ATCC 700221 assessed as antibacterial activity incubated for 18 to 20 hrs in presence of ambient air by CLSI protocol based broth microdilution assay; conditions: time hrs 18-20
Outline: (§3)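 CLSI broth microdilution: inoculum about 5 × 10⁵ CFU/mL in trypticase soy broth with serial dilutions of agents. Paired plates incubated at 37 °C for 18–20 h, one set in ambient air ("normal"), the other under 5% CO₂. MIC is the lowest concentration completely inhibiting visible growth.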

Enterococcus faecium [19] = assay: Inhibition of carbonic anhydrase in Enterococcus faecium ATCC 700221 assessed as antibacterial activity incubated for 18 to 20 hrs in presence of 5% CO2 by CLSI protocol based broth microdilution assay; conditions: time hrs 18-20; outline: as §3
Enterococcus faecium [20] = assay: Inhibition of carbonic anhydrase in Enterococcus faecium NR-31971 assessed as antibacterial activity incubated for 18 to 20 hrs in presence of ambient air by CLSI protocol based broth microdilution assay; conditions: time hrs 18-20; outline: as §3
Enterococcus faecium [21] = assay: Inhibition of carbonic anhydrase in Enterococcus faecium NR-31972 assessed as antibacterial activity incubated for 18 to 20 hrs in presence of ambient air by CLSI protocol based broth microdilution assay; conditions: time hrs 18-20; outline: as §3
Enterococcus faecium [22] = assay: Inhibition of carbonic anhydrase in Enterococcus faecium HM-965 assessed as antibacterial activity incubated for 18 to 20 hrs in presence of ambient air by CLSI protocol based broth microdilution assay; conditions: time hrs 18-20; outline: as §3
Enterococcus faecalis [23] = assay: Inhibition of carbonic anhydrase in Enterococcus faecalis HM-334 assessed as antibacterial activity incubated for 18 to 20 hrs in presence of ambient air by CLSI protocol based broth microdilution assay; conditions: time hrs 18-20; outline: as §3
Enterococcus faecium [24] = assay: Inhibition of carbonic anhydrase in Enterococcus faecium NR-31971 assessed as antibacterial activity incubated for 18 to 20 hrs in presence of 5% CO2 by CLSI protocol based broth microdilution assay; conditions: time hrs 18-20; outline: as §3
Enterococcus faecium [25] = assay: Inhibition of carbonic anhydrase in Enterococcus faecium NR-31972 assessed as antibacterial activity incubated for 18 to 20 hrs in presence of 5% CO2 by CLSI protocol based broth microdilution assay; conditions: time hrs 18-20; outline: as §3
Enterococcus faecium [26] = assay: Inhibition of carbonic anhydrase in Enterococcus faecium HM-965 assessed as antibacterial activity incubated for 18 to 20 hrs in presence of 5% CO2 by CLSI protocol based broth microdilution assay; conditions: time hrs 18-20; outline: as §3
Enterococcus faecalis [27] = assay: Inhibition of carbonic anhydrase in Enterococcus faecalis HM-334 assessed as antibacterial activity incubated for 18 to 20 hrs in presence of 5% CO2 by CLSI protocol based broth microdilution assay; conditions: time hrs 18-20; outline: as §3
[28] = Apparent permeability across apical to basolateral side in human Caco2 cells; type: ADME, cell-based; conditions: caco-2
Outline: (§4)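 Bi-directional Caco-2 monolayer permeability, run at Eurofins: donor at pH 6.5, receiver at pH 7.4, both A→B and B→A. Papp derived from receiver concentration at the end point, incubation time, monolayer area and mid-point donor concentration. Concentrations taken as peak areas.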

[29] = Apparent permeability across basolateral to apical side in human Caco2 cells; type: ADME, cell-based; conditions: caco-2; outline: as §4

SMILES | MIC (Enterococcus faecium [1]) | MIC (Enterococcus faecium [2]) | MIC (Enterococcus faecium [3]) | MIC (Enterococcus faecium [4]) | MIC (Enterococcus faecium [5]) | MIC (Enterococcus faecium [6]) | MIC (Enterococcus faecium [7]) | MIC (Enterococcus faecium [8]) | MIC (Enterococcus faecium [9]) | MIC (Enterococcus faecalis [10]) | Activity (Enterococcus faecium [11]) | MIC (Enterococcus faecium [12]) | MIC (Enterococcus faecium [13]) | MIC (Enterococcus faecalis [14]) | Activity (Enterococcus faecalis [15]) | Activity (Enterococcus faecalis [16]) | Activity (Caco-2) | CC50 at 2 h [17] | inhibition (Enterococcus faecium [18]) | inhibition (Enterococcus faecium [19]) | also measured
CC(=O)/N=c1/sc(S(N)(=O)=O)nn1C [METHAZOLAMIDE] | 4 µg/mL (≈ 16.9 µM) | – | – | – | – | – | – | – | – | – | – | – | – | – | – | – | – | – | – | – | –
CC(=O)NC[C@H]1CN(c2ccc(N3CCOCC3)c(F)c2)C(=O)O1 [LINEZOLID] | – | 0.5 µg/mL (≈ 1.48 µM) | 1 µg/mL (≈ 2.96 µM) | 1 µg/mL (≈ 2.96 µM) | 0.25 µg/mL (≈ 0.741 µM) | 1 µg/mL (≈ 2.96 µM) | 1 µg/mL (≈ 2.96 µM) | 0.5 µg/mL (≈ 1.48 µM) | 1 µg/mL (≈ 2.96 µM) | 0.5 µg/mL (≈ 1.48 µM) | Active | 0.5 µg/mL (≈ 1.48 µM) | – | – | – | – | – | – | – | – | –
NS(=O)(=O)c1nnc(NC(=O)CCC2CCCC2)s1 | – | 0.06 µg/mL (≈ 0.197 µM) | 0.125 µg/mL (≈ 0.411 µM) | 0.03 µg/mL (≈ 0.0986 µM) | 0.06 µg/mL (≈ 0.197 µM) | 0.06 µg/mL (≈ 0.197 µM) | 0.03 µg/mL (≈ 0.0986 µM) | 0.06 µg/mL (≈ 0.197 µM) | 0.03 µg/mL (≈ 0.0986 µM) | 0.06 µg/mL (≈ 0.197 µM) | – | 0.03 µg/mL (≈ 0.0986 µM) | 0.06 µg/mL (≈ 0.197 µM) | 0.015 µg/mL (≈ 0.0493 µM) | Active | Active | Non-Toxic | > 128 µg/mL | Active | inactive | –
CC(=O)Nc1nnc(S(N)(=O)=O)s1 [ACETAZOLAMIDE] | 0.5 µg/mL (≈ 2.25 µM) | – | – | – | – | – | – | – | – | – | Active | – | – | – | – | – | – | – | – | – | MIC (Enterococcus faecium [20]): 2 µg/mL; MIC (Enterococcus faecium [21]): 2 µg/mL; MIC (Enterococcus faecium [22]): 2 µg/mL; MIC (Enterococcus faecalis [23]): 2 µg/mL; MIC (Enterococcus faecium [18]): 1 µg/mL; MIC (Enterococcus faecium [24]): > 64 µg/mL; MIC (Enterococcus faecium [25]): > 64 µg/mL; MIC (Enterococcus faecium [26]): > 64 µg/mL; MIC (Enterococcus faecalis [27]): > 64 µg/mL; MIC (Enterococcus faecium [19]): > 64 µg/mL; Papp A→B [28]: 0.19 ×10⁻⁶ cm/s; Papp B→A [29]: 0.77 ×10⁻⁶ cm/s
NS(=O)(=O)c1nnc(NC(=O)CC2CCCC2)s1 | – | 0.06 µg/mL (≈ 0.207 µM) | 0.125 µg/mL (≈ 0.43 µM) | 0.125 µg/mL (≈ 0.43 µM) | 0.015 µg/mL (≈ 0.0517 µM) | 0.125 µg/mL (≈ 0.43 µM) | 0.015 µg/mL (≈ 0.0517 µM) | 0.06 µg/mL (≈ 0.207 µM) | 0.06 µg/mL (≈ 0.207 µM) | 0.03 µg/mL (≈ 0.103 µM) | – | 0.03 µg/mL (≈ 0.103 µM) | 0.06 µg/mL (≈ 0.207 µM) | 0.03 µg/mL (≈ 0.103 µM) | Active | Active | Non-Toxic | > 128 µg/mL | Active | inactive | –
